The text below walks through data of ChEMBL document CHEMBL1123769, “Renin inhibitors. Design of angiotensinogen transition-state analogues containing novel. (2R,3R,4R,5S)-5-amino-3,4-dihydroxy-2-isopropyl-7-methyloctanoic acid” (J Med Chem, 1987).

In one experiment the target is T1, Renin (Homo sapiens, UniProt P00797).
T1 sequence (P00797 whole entry): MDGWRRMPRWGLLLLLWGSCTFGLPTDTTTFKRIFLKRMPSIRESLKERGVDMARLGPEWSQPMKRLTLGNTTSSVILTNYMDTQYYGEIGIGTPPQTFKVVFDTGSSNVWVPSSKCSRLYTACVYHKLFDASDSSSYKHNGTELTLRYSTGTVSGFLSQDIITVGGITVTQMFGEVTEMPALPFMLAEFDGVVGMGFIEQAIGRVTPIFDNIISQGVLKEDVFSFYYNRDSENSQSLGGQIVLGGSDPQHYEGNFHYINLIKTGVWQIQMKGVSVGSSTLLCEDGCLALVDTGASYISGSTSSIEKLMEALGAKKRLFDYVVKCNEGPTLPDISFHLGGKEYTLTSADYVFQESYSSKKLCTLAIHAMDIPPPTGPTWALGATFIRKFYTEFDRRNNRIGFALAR
The experiment is described as follows: Tested for the inhibition of human plasma renin. The method in brief: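 Lyophilized human plasma with 0.1% EDTA, incubated with phenylmethanesulfonyl fluoride, maleate buffer (pH 6.0) and inhibitor in 1% Tween 80/water vehicle, 90 min at 37 °C. Angiotensin I generated was measured by radioimmunoassay kit. Percent inhibition came from inhibitor versus control plasma renin activity. IC50 was estimated graphically from 3–4 inhibitor concentrations plotted on a semilog scale.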

The next experiment concerns the target T2, Renin (Homo sapiens) (UniProt P00797).
T2 sequence (whole entry): T1 sequence (P00797 whole entry)
As to the kind of experiment: Tested for the inhibition of human plasma renin at 10e-4 M concentration.

SMILES strings stand for the structures. Where a SMILES comes first, the peptide text is derived from it. [ ]: non-standard residue; d: D form. The star is where a group is joined. 1Nal = N[C@@H](Cc1cccc2ccccc12)C(=O)O; Leu(ol) = CC(C)C[C@H](N)CO; Cbz = O=C(OCc1ccccc1)*

By IC50 is commonly meant the concentration that inhibits the measured activity by half. A low value points to inhibition by little substance. For `O=C(N[C@@H](Cc1cccc2ccccc12)C(=O)N[C@@H](Cc1c[nH]cn1)C(=O)N[C@@H](Cc1ccccc1)[C@@H](O)CO)OCc1ccccc1`, on Renin, half-maximal inhibition (IC50) was put at 1 µM.

As usually defined, the inhibition is the share of the control response that was lost under treatment. A higher inhibition goes with a strong effect. On Renin (Homo sapiens), `CC(C)C[C@@H](CO)NC(=O)[C@H](Cc1c[nH]cn1)NC(=O)[C@H](Cc1ccccc1)NC(=O)OCc1ccccc1` (HELM PEPTIDE1{[O=C(OCc1ccccc1)[*:2]].F.H.[CC(C)C[C@@H](CO)N[*:1]]}$$$$V2.0) had an inhibition of 22%. Regarding `CC(C)C[C@@H](CO)NC(=O)[C@H](Cc1c[nH]cn1)NC(=O)[C@H](Cc1cccc2ccccc12)NC(=O)OCc1ccccc1` (Cbz-[1Nal]-His-[Leu(ol)]), the IC50 at Renin is 3.6 µM. At Renin, `CC(C)C[C@@H](C=O)NC(=O)[C@H](Cc1c[nH]cn1)NC(=O)[C@H](Cc1ccccc1)NC(=O)OCc1ccccc1` (Cbz-Phe-His-Leu-aldehyde) gave an IC50 of 0.75 µM. On to `CC(C)C[C@@H](C=O)NC(=O)[C@H](Cc1c[nH]cn1)NC(=O)[C@H](Cc1cccc2ccccc12)NC(=O)OCc1ccccc1` (Cbz-[1Nal]-His-Leu-aldehyde), for which, on Renin, the IC50 worked out at 0.08 µM.

For `CC[C@H](C)[C@H](NC(=O)[C@@H](C[C@H](O)[C@H](CC(C)C)NC(=O)[C@H](Cc1c[nH]cn1)NC(=O)[C@H](Cc1ccccc1)NC(=O)OC(C)(C)C)C(C)C)C(=O)NCc1ccccn1`, the IC50 against Renin stood at 0.22 µM. `CC[C@H](C)[C@H](NC(=O)[C@@H](CC(=O)[C@H](CC(C)C)NC(=O)[C@H](Cc1c[nH]cn1)NC(=O)[C@H](Cc1ccccc1)NC(=O)OC(C)(C)C)C(C)C)C(=O)NCc1ccccn1` came in with an IC50 on Renin of 3.1 µM. For `CC[C@H](C)[C@H](NC(=O)[C@H](C(C)C)[C@@H](O)[C@H](O)[C@H](CC(C)C)NC(=O)[C@H](Cc1c[nH]cn1)NC(=O)[C@H](Cc1ccccc1)NC(=O)OC(C)(C)C)C(=O)NCc1ccccn1`, the IC50 against Renin was found to be 0.35 µM. Turning to `CC(C)(C)OC(=O)N[C@@H](Cc1ccccc1)C(=O)N[C@@H](Cc1c[nH]cn1)C(=O)N[C@@H](Cc1ccccc1)[C@@H](O)CO`, on Renin, the IC50 is 2.6 µM.

In turn, `CC[C@H](C)CNC(=O)[C@H](C(C)C)[C@@H](O)[C@H](O)[C@H](CC(C)C)NC(=O)[C@H](Cc1c[nH]cn1)NC(=O)[C@H](Cc1ccccc1)NC(=O)OC(C)(C)C` returned an IC50 against Renin of 3.4 µM.
